{"source": "ChEMBL document CHEMBL1143935", "about": "“Synthesis and biological evaluation of novel dimiracetam derivatives useful for the treatment of neuropathic pain” (Bioorg Med Chem, 2008)", "key": {"Rattus norvegicus [1]": {"system": "Rattus norvegicus", "experiment": "Antihyperalgesic activity in Sprague-Dawley rat assessed as lesioned paw pressure threshold at 100 ug/kg, icv after 60 mins", "format": "functional", "procedure,_shortened": "(§1)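 Sciatic nerve-ligated (chronic constriction injury, Bennett–Xie) male Sprague–Dawley rats, 150–200 g, dosed i.c.v.; saline served as vehicle. Paw withdrawal threshold (g) of the lesioned paw was read by analgesimeter before dosing and at 30, 45 and 60 min, max force 240 g. Baseline outliers (<40 g, >75 g) were excluded. Mean ± SEM of 8–14 rats; ANOVA with Fisher PLSD.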"}, "Rattus norvegicus [2]": {"system": "Rattus norvegicus", "experiment": "Antihyperalgesic activity in Sprague-Dawley rat assessed as lesioned paw pressure threshold at 100 ug/kg, icv after 45 mins", "format": "functional", "procedure,_shortened": "as §1"}, "Rattus norvegicus [3]": {"system": "Rattus norvegicus", "experiment": "Antihyperalgesic activity in Sprague-Dawley rat assessed as lesioned paw pressure threshold at 100 ug/kg, icv after 30 mins", "format": "functional", "procedure,_shortened": "as §1"}, "Rattus norvegicus [4]": {"system": "Rattus norvegicus", "experiment": "Antihyperalgesic activity in Sprague-Dawley rat assessed as lesioned paw pressure threshold at 10 ug/kg, icv after 30 mins", "format": "functional", "procedure,_shortened": "as §1"}, "Rattus norvegicus [5]": {"system": "Rattus norvegicus", "experiment": "Antihyperalgesic activity in Sprague-Dawley rat assessed as lesioned paw pressure threshold at 10 ug/kg, icv after 45 mins", "format": "functional", "procedure,_shortened": "as §1"}, "Rattus norvegicus [6]": {"system": "Rattus norvegicus", "experiment": "Antihyperalgesic activity in Sprague-Dawley rat assessed as lesioned paw pressure threshold at 10 ug/kg, icv after 60 mins", "format": "functional", "procedure,_shortened": "as §1"}, "Rattus norvegicus [7]": {"species": "Rattus norvegicus", "experiment": "Analgesic activity against streptozotocin-induced hyperalgesia in Sprague-Dawley rat assessed as increase in paw mechanical threshold", "format": "functional, organism-based", "procedure,_shortened": "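Male Sprague–Dawley rats, 150–200 g, given streptozotocin 50 mg/kg ip and tested 21 days later; compound given orally at 30–100 mg/kg, with non-diabetic controls. Paw pressure analgesimeter recorded force (g) causing first struggle before and 30, 45, 60 min after dosing; 240 g cutoff. Means of 9–10 rats; ANOVA with Fisher's PLSD.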"}, "Rattus norvegicus [8]": {"system": "Rattus norvegicus", "experiment": "Analgesic activity against nerve injury-induced hyperalgesia in Sprague-Dawley rat assessed as increase in lesional paw pressure threshold at 50 mg/kg, po after 30 to 60 mins", "format": "functional, organism-based", "parameters": "dose 50 mg/kg", "procedure,_shortened": "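Male Sprague–Dawley rats, 150–200 g, with chronic constriction injury (loose ligatures on right common sciatic nerve, chloral hydrate anaesthesia); oral dosing. Paw pressure analgesimeter measured withdrawal/first-struggle force (g) on lesioned and contralateral paws before and 30, 45, 60 min after dosing. Pre-dose scores below 40 g or above 75 g excluded; 240 g cutoff. Means of 6–11 rats; ANOVA with Fisher's PLSD.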"}, "Rattus norvegicus [9]": {"system": "Rattus norvegicus", "experiment": "Antihyperalgesic activity in Sprague-Dawley rat assessed as lesioned paw pressure threshold at 30 ug/kg, icv after 45 mins", "format": "functional", "procedure,_shortened": "as §1"}, "Rattus norvegicus [10]": {"system": "Rattus norvegicus", "experiment": "Antihyperalgesic activity in Sprague-Dawley rat assessed as lesioned paw pressure threshold at 30 ug/kg, icv after 30 mins", "format": "functional", "procedure,_shortened": "as §1"}, "Rattus norvegicus [11]": {"system": "Rattus norvegicus", "experiment": "Antihyperalgesic activity in Sprague-Dawley rat assessed as lesioned paw pressure threshold at 30 ug/kg, icv after 60 mins", "format": "functional", "procedure,_shortened": "as §1"}, "Rattus norvegicus [12]": {"system": "Rattus norvegicus", "experiment": "Neurotoxicity in Sprague-Dawley rat assessed as behavioural impairment at 100 mg/kg, po by rotarod test", "format": "toxicity, organism-based", "parameters": "dose 100 mg/kg, route oral", "settings": "in vivo", "procedure,_shortened": "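Rotarod motor incoordination test in male Sprague–Dawley rats: animals walk against the rotating drum for 30 s, and the readout is the number of falls in 30 s.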"}, "Rattus norvegicus [13]": {"system": "Rattus norvegicus", "experiment": "Antihyperalgesic activity in Sprague-Dawley rat assessed as lesioned paw pressure threshold at 500 ug/kg, icv after 30 mins", "format": "functional", "procedure,_shortened": "(§2)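 Male Sprague–Dawley rats, 150–200 g, with right sciatic nerve chronic constriction injury (Bennett–Xie). Compound given i.c.v. and withdrawal threshold (g) on lesioned and contralateral paws measured with an analgesimeter before dosing and at 30, 45, 60 min. Pre-dose scores outside 40–75 g excluded; 240 g maximum force. 8–14 rats per group; ANOVA with Fisher's PLSD.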"}, "Rattus norvegicus [14]": {"system": "Rattus norvegicus", "experiment": "Antihyperalgesic activity in Sprague-Dawley rat assessed as lesioned paw pressure threshold at 500 ug/kg, icv after 60 mins", "format": "functional", "procedure,_shortened": "as §2"}, "Rattus norvegicus [15]": {"system": "Rattus norvegicus", "experiment": "Antihyperalgesic activity in Sprague-Dawley rat assessed as lesioned paw pressure threshold at 500 ug/kg, icv after 45 mins", "format": "functional", "procedure,_shortened": "as §2"}, "Rattus norvegicus [16]": {"system": "Rattus norvegicus", "experiment": "Analgesic activity against nerve injury-induced hyperalgesia in Sprague-Dawley rat assessed as increase in lesional paw pressure threshold at 30 mg/kg, po after 30 to 60 mins", "format": "functional, organism-based", "parameters": "dose 30 mg/kg", "procedure,_shortened": "(§3)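 Male Sprague–Dawley rats (150–200 g) given a chronic constriction injury: loose ligatures on the right common sciatic nerve (Bennett–Xie), under chloral hydrate anaesthesia. Oral dosing. Analgesimeter paw pressure; withdrawal force in g recorded before and 30, 45, 60 min after dosing, cut-off 240 g. Rats below 40 g or above 75 g at baseline were excluded. Mean ± SEM, 6–11 rats; ANOVA with Fisher PLSD.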"}, "Rattus norvegicus [17]": {"system": "Rattus norvegicus", "experiment": "Analgesic activity against streptozotocin-induced hyperalgesia in Sprague-Dawley rat assessed as increase in paw mechanical threshold at 100 mg/kg, po", "format": "functional, organism-based", "parameters": "dose 100 mg/kg", "procedure,_shortened": "(§4)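 Male Sprague–Dawley rats (150–200 g) were given streptozotocin 50 mg/kg ip and tested 21 days later. Oral dosing; paw pressure analgesimeter read as the force (g) at first struggling, before and at 30–60 min after dosing, cut-off 240 g. Rats below 40 g or above 75 g at baseline were excluded. Mean ± SEM, 9–10 rats; ANOVA with Fisher PLSD.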"}, "Rattus norvegicus [18]": {"system": "Rattus norvegicus", "experiment": "Analgesic activity against nerve injury-induced hyperalgesia in Sprague-Dawley rat assessed as increase in lesional paw pressure threshold at 10 mg/kg, po after 30 to 60 mins", "format": "functional, organism-based", "parameters": "dose 10 mg/kg", "procedure,_shortened": "as §3"}, "Rattus norvegicus [19]": {"system": "Rattus norvegicus", "experiment": "Analgesic activity against streptozotocin-induced hyperalgesia in Sprague-Dawley rat assessed as increase in paw mechanical threshold at 50 mg/kg, po", "format": "functional, organism-based", "parameters": "dose 50 mg/kg", "procedure,_shortened": "as §4"}}, "note": "The source made the active and inactive calls."}
{"smiles": "O=C1CN2C(=O)CCC2N1", "note": "(stereo not drawn) [DIMIRACETAM]", "values": [{"measurement": "Activity", "setting": "Rattus norvegicus [1]", "value": 39.2, "unit": "g"}, {"measurement": "Activity", "setting": "Rattus norvegicus [2]", "value": 42.8, "unit": "g"}, {"measurement": "Activity", "setting": "Rattus norvegicus [3]", "value": 41, "unit": "g"}]}
{"smiles": "N#Cc1ccc(N2C(=O)CN3C(=O)CCC32)cc1", "note": "(stereo not drawn)", "values": [{"measurement": "Activity", "setting": "Rattus norvegicus [4]", "value": 59.4, "unit": "g"}, {"measurement": "Activity", "setting": "Rattus norvegicus [5]", "value": 55.3, "unit": "g"}, {"measurement": "Activity", "setting": "Rattus norvegicus [6]", "value": 58.2, "unit": "g"}, {"measurement": "Activity", "setting": "Rattus norvegicus [7]", "value": "Dose-dependent effect"}, {"measurement": "Activity", "setting": "Rattus norvegicus [8]", "value": "Active"}]}
{"smiles": "NCC1(CC(=O)O)CCCCC1", "note": "[GABAPENTIN]", "values": [{"measurement": "Activity", "setting": "Rattus norvegicus [9]", "value": 43.5, "unit": "g"}, {"measurement": "Activity", "setting": "Rattus norvegicus [10]", "value": 46.3, "unit": "g"}, {"measurement": "Activity", "setting": "Rattus norvegicus [11]", "value": 46.1, "unit": "g"}]}
{"smiles": "Cc1cccc(C)c1NC(=O)CN1CCCC1=O", "note": "[NEFIRACETAM]", "values": [{"measurement": "Activity", "setting": "Rattus norvegicus [9]", "value": 49.5, "unit": "g"}, {"measurement": "Activity", "setting": "Rattus norvegicus [10]", "value": 46.7, "unit": "g"}, {"measurement": "Activity", "setting": "Rattus norvegicus [11]", "value": 47.6, "unit": "g"}]}
{"smiles": "O=C1CCC2N1CC(=O)N2c1ccccc1", "note": "(stereo not drawn)", "values": [{"measurement": "Activity", "setting": "Rattus norvegicus [9]", "value": 52.7, "unit": "g"}, {"measurement": "Activity", "setting": "Rattus norvegicus [10]", "value": 51.7, "unit": "g"}, {"measurement": "Activity", "setting": "Rattus norvegicus [11]", "value": 53.3, "unit": "g"}]}
{"smiles": "N#Cc1cccc(N2C(=O)CN3C(=O)CCC32)c1", "note": "(stereo not drawn)", "values": [{"measurement": "Activity", "setting": "Rattus norvegicus [12]", "value": "Non-toxic"}, {"measurement": "Activity", "setting": "Rattus norvegicus [9]", "value": 55.4, "unit": "g"}, {"measurement": "Activity", "setting": "Rattus norvegicus [10]", "value": 49.7, "unit": "g"}, {"measurement": "Activity", "setting": "Rattus norvegicus [7]", "value": "Dose-dependent effect"}, {"measurement": "Activity", "setting": "Rattus norvegicus [11]", "value": 46.8, "unit": "g"}, {"measurement": "Activity", "setting": "Rattus norvegicus [8]", "value": "Active"}]}
{"smiles": "Cc1ccccc1N1C(=O)CN2C(=O)CCC21", "note": "(stereo not drawn)", "values": [{"measurement": "Activity", "setting": "Rattus norvegicus [9]", "value": 55.3, "unit": "g"}, {"measurement": "Activity", "setting": "Rattus norvegicus [10]", "value": 46.7, "unit": "g"}, {"measurement": "Activity", "setting": "Rattus norvegicus [11]", "value": 54.8, "unit": "g"}]}
{"smiles": "CC[C@@H](C(N)=O)N1CCCC1=O", "note": "[LEVETIRACETAM]", "values": [{"measurement": "Activity", "setting": "Rattus norvegicus [13]", "value": 51.8}, {"measurement": "Activity", "setting": "Rattus norvegicus [14]", "value": 49.3}, {"measurement": "Activity", "setting": "Rattus norvegicus [15]", "value": 52.1}]}
{"smiles": "Cc1ccc(N2C(=O)CN3C(=O)CCC32)cc1", "note": "(stereo not drawn)", "values": [{"measurement": "Activity", "setting": "Rattus norvegicus [4]", "value": 54, "unit": "g"}, {"measurement": "Activity", "setting": "Rattus norvegicus [5]", "value": 57.4, "unit": "g"}, {"measurement": "Activity", "setting": "Rattus norvegicus [12]", "value": "Non-toxic"}, {"measurement": "Activity", "setting": "Rattus norvegicus [6]", "value": 45.4, "unit": "g"}, {"measurement": "Activity", "setting": "Rattus norvegicus [16]", "value": "Active"}, {"measurement": "Activity", "setting": "Rattus norvegicus [17]", "value": "Active"}, {"measurement": "Activity", "setting": "Rattus norvegicus [18]", "value": "inactive"}, {"measurement": "Activity", "setting": "Rattus norvegicus [19]", "value": "Active"}]}
{"smiles": "CC(C)c1cccc(N2C(=O)CN3C(=O)CCC32)c1", "note": "(stereo not drawn)", "values": [{"measurement": "Activity", "setting": "Rattus norvegicus [9]", "value": 43.7, "unit": "g"}, {"measurement": "Activity", "setting": "Rattus norvegicus [10]", "value": 48.5, "unit": "g"}, {"measurement": "Activity", "setting": "Rattus norvegicus [11]", "value": 42.5, "unit": "g"}]}
{"smiles": "Cc1cccc(N2C(=O)CN3C(=O)CCC32)c1", "note": "(stereo not drawn)", "values": [{"measurement": "Activity", "setting": "Rattus norvegicus [4]", "value": 59.3, "unit": "g"}, {"measurement": "Activity", "setting": "Rattus norvegicus [5]", "value": 63.4, "unit": "g"}, {"measurement": "Activity", "setting": "Rattus norvegicus [6]", "value": 51.2, "unit": "g"}]}
